According to ChEMBL document CHEMBL1124800, “9,11-epoxy-9-homoprosta-5-enoic acid analogues as thromboxane A2 receptor antagonists” (J Med Chem, 1990):

How the values were obtained:
[1] = species on record: Homo sapiens; assay: In vitro inhibition of aggregation of human platelet rich plasma induced by arachidonic acid; assay type: functional; settings: read-out: I50
[2] = species on record: Homo sapiens; assay: In vitro inhibition of aggregation of human platelet rich plasma induced by adenosine diphosphate; assay type: functional; settings: read-out: I50
[3] = species on record: Rattus norvegicus; assay: Concentration required to elicit 50% of the maximal contraction of rat stomach induced by serotonin; assay type: functional
Method in brief: (§1)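 Rat stomach strip; test compound concentration giving 50% of the maximal contraction produced by 3.0 × 10⁻⁷ M serotonin (A50). Where reported as a percentage, value is the maximum contraction seen at the stated test concentration. n = 8.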

[4] = species on record: Rattus norvegicus; assay: Maximal contraction of rat stomach induced by serotonin at 30 uM concentration; assay type: functional; method in brief: as §1
[5] = species on record: Rattus norvegicus; assay: Maximal contraction of rat stomach induced by serotonin; assay type: functional; method in brief: as §1
[6] = species on record: Rattus norvegicus; assay: Maximal contraction of rat stomach induced by serotonin at 0.1 uM concentration; assay type: functional
[7] = species on record: Rattus norvegicus; assay: Competitive antagonism of 11,9-epoxymethano-PGH2-induced contraction in rat aorta; assay type: functional
[8] = species on record: Cavia porcellus; assay: Competitive antagonism of 11,9-epoxymethano-PGH2-induced contraction in guinea pig trachea; assay type: functional
[9] = target: Thromboxane A2 receptor (Cavia porcellus); assay: Antagonistic activity against Thromboxane A2 receptor in guinea pig trachea in the presence of 9,11-azo-PGH2; settings: read-out: I50
[10] = target: T1, Thromboxane A2 receptor (Rattus norvegicus, UniProt P34978); assay: Antagonistic activity against Thromboxane A2 receptor in rat aorta in the presence of 11,9-epoxymethano-PGH2; assay type: functional, tissue-based
T1 sequence (P34978 whole entry): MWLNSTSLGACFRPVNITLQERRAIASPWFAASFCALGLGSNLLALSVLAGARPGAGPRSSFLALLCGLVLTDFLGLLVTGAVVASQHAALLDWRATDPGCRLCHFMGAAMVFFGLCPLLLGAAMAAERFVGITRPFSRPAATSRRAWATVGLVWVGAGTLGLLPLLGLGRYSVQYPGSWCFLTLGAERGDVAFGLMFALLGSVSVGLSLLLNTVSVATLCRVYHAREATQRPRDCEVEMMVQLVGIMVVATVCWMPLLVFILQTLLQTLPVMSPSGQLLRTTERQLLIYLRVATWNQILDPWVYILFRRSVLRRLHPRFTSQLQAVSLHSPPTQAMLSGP

[11] = target: Thromboxane A2 receptor (Cavia porcellus); assay: Antagonistic activity against Thromboxane A2 receptor in guinea pig trachea in the presence of 11,9-epoxymethano-PGH2; settings: read-out: pA2 (converted)

Compound | IC50 [1] | IC50 [2] | further results
C[C@H](c1ccccc1)[C@H](O)/C=C/C1C2CCC(O2)[C@@H]1C/C=C\CCCC(=O)O (some centres undefined) | 730 µM | > 100 µM | –
C[C@@H](c1ccccc1)[C@H](O)/C=C/[C@@H]1C2CCC(O2)[C@@H]1C/C=C\COCC(=O)O (some centres undefined) | 3.4 µM | – | –
C[C@H](c1ccccc1)[C@H](O)/C=C/C1C2CCC(O2)[C@H]1C/C=C\CCCC(=O)O (some centres undefined) | 3.1 µM | > 1000 µM | Contraction [5]: 0%
C[C@@H](c1ccccc1)[C@H](O)/C=C/[C@@H]1C2CCC(O2)[C@@H]1C/C=C\CCC(C)(C)C(=O)O (some centres undefined) | 260 µM | – | –
O=C(O)CCC/C=C\CC1C2CCC(O2)C1/C=C/[C@@H](O)CCc1ccccc1 (some centres undefined) | 1.2 µM | > 1000 µM | A50 [3]: 3.7 µM
O=C(O)CCC/C=C\CC1C2CCC(O2)C1/C=C/[C@@H](O)COc1ccccc1 (some centres undefined) | – | – | A50 [3]: 6 µM
C[C@@H](c1ccc(O)cc1)[C@H](O)/C=C/C1C2CCC(O2)C1C/C=C\CCCC(=O)O (some centres undefined) | 0.24 µM | 950 µM | Contraction [6]: 21%
O=C(O)CCC/C=C\C[C@H]1C2CCC(O2)[C@H]1CNNC(=O)Nc1ccccc1 (some centres undefined) | – | – | Kb [7]: 0.00066 µM; Kb [8]: 0.0013 µM

Now from value to molecule, other results behind:

IC50 [1] | IC50 [2] | Compound | further results
1.1 µM | > 1000 µM | CCCCC(C)(C)[C@H](O)/C=C/C1C2CCC(O2)C1C/C=C\CCCC(=O)O (some centres undefined) | –
1.7 µM | 300 µM | CCCCC[C@H](O)/C=C/C1C2CCC(O2)C1C/C=C\CCCC(=O)O (some centres undefined) | A50 [3]: 0.4 µM
0.4 µM | 0.9 µM | O=C(O)CCC/C=C\CC1C2CCC(O2)C1/C=C/[C@@H](O)C1CCCCC1 (some centres undefined) | Contraction [4]: 9%
3.8 µM | – | C[C@@H](c1ccccc1)[C@H](O)/C=C/[C@@H]1C2CCC(O2)[C@@H]1C/C=C\C/C=C/C(=O)O (some centres undefined) | –
3.2 µM | – | C[C@@H](c1ccccc1)[C@H](O)/C=C/[C@@H]1C2CCC(O2)[C@@H]1C/C=C\CCCc1nnn[nH]1 (some centres undefined) | –
0.93 µM | > 1000 µM | C[C@@H](c1ccc(O)c(I)c1)[C@H](O)/C=C/C1C2CCC(O2)C1C/C=C\CCCC(=O)O (some centres undefined) | –
25 µM | – | CC(CC/C=C\C[C@H]1C2CCC(O2)[C@H]1/C=C/[C@@H](O)[C@@H](C)c1ccccc1)C(=O)O (some centres undefined) | –
12 µM | – | CC(C/C=C\C[C@H]1C2CCC(O2)[C@H]1/C=C/[C@@H](O)[C@@H](C)c1ccccc1)CC(=O)O (some centres undefined) | –
0.65 µM | > 1000 µM | C[C@@H](c1ccccc1)[C@H](O)/C=C/C1C2CCC(O2)C1C/C=C\CCCC(=O)O (some centres undefined) | IC50 [9]: 1.98 µM; Kb [10]: 0.00794 µM; Kb [7]: 0.0135 µM; Kb [8]: 0.0121 µM; Kb [11]: 0.01 µM; Contraction [5]: 0%
25 µM | – | C[C@@H](c1ccccc1)[C@H](O)/C=C/[C@@H]1C2CCC(O2)[C@@H]1CC/C=C/CCC(=O)O (some centres undefined) | –
